High-throughput results (PubChem BioAssay)
Rows were chosen to be rich in hits. Some 2.3% of all compounds tested hit in one or more screens of this group.
TRPC6 activator: mouse TRPC6 channel activators, primary screen, cell-based, HEK293, membrane potential dye; Short transient receptor potential channel 6 (Mus musculus), Q61143; HEK293-TRPC6 membrane potential dye fluorescence; hits give high values; B-score at 10 µM; actives 0.13% (n = 310,000); AID 2550, 2010;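 active = B-score of the integrated fluorescence ratio above library mean plus 3 SD, and starting fluorescence ratio within library mean plus 5 SD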;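 also: higher score means more depolarization so channel activation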
TRPC4 block: inhibitors of mouse TRPC4 channel, primary screen, Fluo4 calcium, HEK293 TRPC4beta/mu-opioid cells; actives 0.39% (n = 300,000); B-score at 10 µM; Short transient receptor potential channel 4 (Mus musculus), Q9QUQ5; DAMGO-evoked Fluo4 calcium flux; hits give low values;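 active = B-score over 3 SD under the library average, no early fluorescence shift, positive overall ratio signal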
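Assay system: TRPC4beta/mu-opioid receptor HEK293 cell line; compound dosing: single concentration per test compound; detection: Fluo4 Ca2+ flux fluorescence; evaluation: per-well B score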
TRPC4 potent: positive allosteric modulators of TRPC4, primary screen, cell-based, mouse TRPC4beta, HEK293 mu-opioid, Fluo-4 calcium. Short transient receptor potential channel 4 (Mus musculus), Q9QUQ5. DAMGO EC20, Fluo-4 Ca2+ flux; hits give high values. B-score at 10 µM. actives 0.42% (n = 310,000). AID 2227, 2009;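 active = B-score of calcium response area above 5 SD of library B-scores, with initial fluorescence ratio within 5 SD of library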;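 also: B-score of integrated fluorescence ratio over time as area under calcium response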
TRPC4 agonist: activators of mouse TRPC4 channel, primary screen, Fluo4 calcium, HEK293 TRPC4beta/mu-opioid cells | Short transient receptor potential channel 4 (Mus musculus), Q9QUQ5 | Fluo4 calcium fluorescence; hits give high values | B-score at 10 µM | actives 0.49% (n = 310,000) | AID 2237, 2010;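 active = B-score above 5 SD of library B-scores, and initial fluorescence ratio not above library mean plus 5 SD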;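 also: positive B-score marks a calcium rise read as TRPC4 activation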
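system = HEK293 cells stably co-expressing mouse TRPC4beta and mu-opioid receptor | schedule = Fluo4 dye loading 45 min at room temperature, 110 s recording | measure = B-scored integrated calcium fluorescence ratio | signal = Fluo4 calcium-sensitive dye fluorescence, kinetic, 1 Hz baseline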
TRPC6 inhibitor: mouse TRPC6 channel inhibitors, primary screen, cell-based, HEK293, membrane potential dye. B-score at 10 µM. actives 1.1% (n = 310,000). AID 2553, 2010. Short transient receptor potential channel 6 (Mus musculus), Q61143. ACh-evoked depolarization; hits give low values;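 active = B-score under library mean minus 3 SD, initial fluorescence not abnormally high, positive integrated signal ratio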;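 also: B-score derived from integrated fluorescence ratio over the kinetic read; more negative B-score means stronger inhibition of depolarization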
Numbers without * were called inactive; i = inactive.

SMILES | TRPC6 activator | TRPC4 block | TRPC4 potent | TRPC4 agonist | TRPC6 inhibitor
COc1cc(-c2nc3ccc4ccccc4c3c3c2CCC3)cc(OC)c1OC | i | i | i | i | i
O=C(c1ccco1)N1CCN(C2CC(=O)N(c3ccc(F)c(Cl)c3)C2=O)CC1 (stereo unspecified) | i | i | i | i | i
Cc1cc(OCC(=O)NC2CCCCC2)ccc1Cl | i | i | 27* | i | i
CN(c1ccccc1)S(=O)(=O)c1cccc(C(=O)Nc2nn[nH]n2)c1 | i | i | i | i | i
CCOC(=O)c1cnc2c(CC)cccc2c1NCCN1CCOCC1 | i | i | i | i | i
COc1ccc(C(c2nnnn2C2CCCC2)N2CCN(c3ccccc3)CC2)cc1 (stereo unspecified) | i | -6* | i | i | i
Cc1cc(N2CCN(c3ccc([N+](=O)[O-])c4cccnc34)CC2)c2ccccc2n1 | i | i | i | i | i
Cc1c(Cl)cccc1NC(=S)NCC(c1cccnc1)N(C)C (stereo unspecified) | i | i | i | 85* | i
COc1cccc(N2CCN(c3ccc4nnc(CCC(=O)Nc5ccc(F)cc5)n4n3)CC2)c1 | i | i | i | i | i
O=C(c1ccccn1)N(c1ccccc1)C1(C(=O)NC2CCCCC2)CCCCC1 | i | i | i | i | i
CC(C)(C)c1ccccc1OCC(=O)NCCCn1ccnc1 | i | i | i | 55* | i
Oc1ccccc1N1CCN(c2ccc3ccccc3n2)CC1 | i | i | i | i | i
N#Cc1ccc(COC(=O)c2ccc3c(c2)OCO3)cc1 | i | i | i | i | i
CCCCN(CC)CCCNC(=O)c1ccc2c(c1)N(CC)C(=O)c1ccccc1S2(=O)=O | i | i | 14* | i | i
c1ccc(OCC2CCNCC2)nc1 | i | i | i | 84* | i
CCOc1ccc(-n2c(-c3ccc(OC)cc3)c[n+]3c2CCCCC3)cc1 | i | i | i | i | i
O=C(c1ccc2c(c1)OCO2)C1CCCN(Cc2ccccc2OC(F)F)C1 (stereo unspecified) | i | -7* | i | i | i
CC1=C[C@@H](C)[C@@H](c2ccccc2)OC1=O | i | i | i | 61* | i
CCOC(=O)CC(NC(=O)c1cc2cc(Cl)cc(Cl)c2oc1=O)c1cccc([N+](=O)[O-])c1 (stereo unspecified) | i | i | 21* | i | i
NC(=O)C1CCCN(S(=O)(=O)c2ccc3ccccc3c2)C1 (stereo unspecified) | i | i | i | i | i
O=C(NCCCN1CCN(CCCNC(=O)c2ccc3c(c2)OCO3)CC1)c1ccc2c(c1)OCO2 | i | i | i | 138* | i
COCc1cc(=O)[nH]c(N2CCN(Cc3ccc4c(c3)OCO4)CC2)n1 | i | i | i | i | i
O=[N+]([O-])c1ccccc1CNC1CCCc2ccccc21 (stereo unspecified) | i | -6* | i | i | i
COc1ccc(CCN(C)C(=O)c2cc(S(=O)(=O)N3CCCCCC3)ccc2OC)cc1OC | i | i | i | i | i
CCOC(=O)C1CCN(Cc2nc3ccc([N+](=O)[O-])cc3c(=O)n2-c2ccc(OC)cc2OC)CC1 | i | i | i | 59* | i
SMILES | TRPC6 activator | TRPC4 block | TRPC4 potent | TRPC4 agonist | TRPC6 inhibitor
c1ccc2c(c1)CC1(CCCC1)N=C2N1CCOCC1 | i | i | i | i | i
Cc1ccc(F)cc1NC(=O)COC(=O)COc1ccc(C#N)cc1 | i | i | i | i | i
COc1ccc(C(=O)NNC(=S)NC(=O)c2ccc(Cl)cc2)cc1 | i | i | i | 163* | i
CCN(CC)CCOC(=O)c1cccc(OC)c1 | i | i | i | 80* | i
Cc1cc2nnn(-c3nnc(-c4ccccc4)c4ccccc34)c2cc1C | i | i | i | i | i
O=C(NNC(=S)NC(=O)C12CC3CC(CC(C3)C1)C2)c1ccncc1 | i | i | i | 169* | i
Cc1ccc(C(=O)OCC(=O)N2CCc3ccccc32)cc1 | i | i | 11* | i | i
COC(=O)c1ccc(N(CC(=O)NC2CCCC2)C(=O)c2ccc(C)s2)cc1 | i | i | i | i | i
CCOC(=O)c1c(NC(=O)c2cnn3c2NC(c2cccc(OC)c2)CC3C(F)(F)F)sc2c1CCCC2 (stereo unspecified) | i | i | i | i | i
COc1ccc(Nc2cc(C)nc3ccc(OC)cc23)cc1 | i | -6* | i | i | i
O=C(O)CC(Cc1ccccc1)(C(=O)O)c1ccccc1 (stereo unspecified) | i | i | i | i | i
COc1ccc(-n2c(SCCC#N)nnc2-c2cc(Cl)ccc2OC)cc1Cl | i | i | i | i | i
COCCCNC(=S)Nc1ccc2nc(N3CCOCC3)cc(C)c2c1 | i | i | i | i | i
Cc1sc2ccc3sccc3c2[n+]1C | i | i | i | i | -5.4*
CCc1cccc(CC)c1NC(=S)NCC(c1cccnc1)N(C)C (stereo unspecified) | i | i | i | 79* | i
CNc1cc(C)nc(N2CCOCC2)n1 | i | i | i | i | i
Cc1c(C)n(C)c2ccc(C(=O)NCCCN3CCN(c4ccc(F)cc4)CC3)cc12 | i | i | i | i | i
FC(F)C(F)(F)c1cc(-c2ccc(Cl)cc2)n[nH]1 | i | i | i | 50* | i
CN(C)C(CNC(=O)CSc1nnc(-c2ccco2)o1)c1ccccc1 (stereo unspecified) | i | i | i | 64* | i
CCN(c1ccccc1)S(=O)(=O)c1ccc(OC)c(NC(=O)CCc2nc3ccccc3c(=O)[nH]2)c1 | i | i | i | i | i
C[C@H](NC(CCc1ccccc1)C(=O)O)C(=O)N1CCC[C@H]1C(=O)O (stereo partly specified) | i | i | i | 55* | i
Cc1cc(=O)oc2cc(NC(=S)NCc3ccccn3)ccc12 | i | -6* | i | i | i
O=C(COC(=O)Cn1cnc2ccccc2c1=O)Nc1cc(Cl)ccc1[N+](=O)[O-] | i | i | i | i | i
CCNC(=O)c1cc(Cl)ccc1OC | i | i | i | i | i
